Measurements published in ChEMBL document CHEMBL1130166, “Synthesis and pharmacological characterization of 3-[2-((3aR,9bR)-cis-6-methoxy-2,3,3a,4,5,9b-hexahydro-1H-benz[e] isoindol-2-yl)ethyl]pyrido-[3',4':4,5]thieno[3,2-d]pyrimidine-2,4 (1H,3H)-dione (A-131701): a uroselective alpha 1A adrenoceptor antagonist for the symptomatic treatment of benign …” (J Med Chem, 1997).

What was measured:
[1] = target: 5-hydroxytryptamine receptor 2A (Bos taurus, UniProt Q75Z89); experiment: Binding affinity against 5-hydroxytryptamine 2 receptor using [3H]ketanserin as radioligand
Sequence of 5-hydroxytryptamine receptor 2A (Q75Z89 whole entry): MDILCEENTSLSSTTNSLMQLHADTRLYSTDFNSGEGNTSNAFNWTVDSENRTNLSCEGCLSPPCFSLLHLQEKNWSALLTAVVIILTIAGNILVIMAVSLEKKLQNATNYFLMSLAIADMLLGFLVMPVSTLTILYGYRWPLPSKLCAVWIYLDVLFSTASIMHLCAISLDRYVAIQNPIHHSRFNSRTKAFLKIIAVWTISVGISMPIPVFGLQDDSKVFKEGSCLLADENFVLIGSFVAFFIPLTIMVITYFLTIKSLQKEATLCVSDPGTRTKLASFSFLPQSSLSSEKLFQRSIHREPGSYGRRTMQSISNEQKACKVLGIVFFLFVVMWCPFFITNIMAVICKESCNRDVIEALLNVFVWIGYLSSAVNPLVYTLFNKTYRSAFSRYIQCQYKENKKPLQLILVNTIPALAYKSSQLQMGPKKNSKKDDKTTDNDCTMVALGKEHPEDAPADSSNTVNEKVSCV

[2] = target: T1, Alpha-2C adrenergic receptor (Homo sapiens, UniProt P18825); experiment: Binding affinity against human Alpha-2C adrenergic receptor using [3H]rauwolscine as radioligand
T1 sequence (P18825 whole entry): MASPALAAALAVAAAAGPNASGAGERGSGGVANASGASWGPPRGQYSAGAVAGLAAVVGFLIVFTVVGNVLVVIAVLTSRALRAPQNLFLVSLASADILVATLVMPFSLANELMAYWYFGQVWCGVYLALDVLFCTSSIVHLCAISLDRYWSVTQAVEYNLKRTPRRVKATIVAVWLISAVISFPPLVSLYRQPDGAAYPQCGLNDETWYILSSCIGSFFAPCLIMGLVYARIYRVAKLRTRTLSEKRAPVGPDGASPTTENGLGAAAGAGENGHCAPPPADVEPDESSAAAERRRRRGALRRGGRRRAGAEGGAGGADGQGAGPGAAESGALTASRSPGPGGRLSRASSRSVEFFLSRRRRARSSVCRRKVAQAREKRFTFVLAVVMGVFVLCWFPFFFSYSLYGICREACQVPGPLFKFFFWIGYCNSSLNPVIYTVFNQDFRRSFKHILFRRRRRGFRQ

[3] = target: T2, Alpha-2A adrenergic receptor (Homo sapiens, UniProt P08913); experiment: Binding affinity against human adrenergic receptor subtype Alpha-2A adrenergic receptor using [3H]rauwolscine as radioligand
T2 sequence (P08913 whole entry): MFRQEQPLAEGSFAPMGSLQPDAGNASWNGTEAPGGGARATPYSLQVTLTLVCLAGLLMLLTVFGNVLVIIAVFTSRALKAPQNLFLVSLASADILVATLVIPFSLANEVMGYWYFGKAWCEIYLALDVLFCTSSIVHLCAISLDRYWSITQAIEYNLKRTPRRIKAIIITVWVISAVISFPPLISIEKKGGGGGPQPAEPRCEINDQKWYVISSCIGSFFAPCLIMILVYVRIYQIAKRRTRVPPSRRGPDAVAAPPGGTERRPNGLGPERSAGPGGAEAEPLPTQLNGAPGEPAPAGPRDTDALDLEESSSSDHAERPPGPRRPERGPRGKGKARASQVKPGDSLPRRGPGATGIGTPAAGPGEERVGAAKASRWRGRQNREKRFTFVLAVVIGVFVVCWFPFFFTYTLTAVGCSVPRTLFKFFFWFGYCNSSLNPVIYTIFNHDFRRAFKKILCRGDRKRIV

[4] = target: T3, Alpha-1D adrenergic receptor (Homo sapiens, UniProt P25100); experiment: Binding affinity against human adrenergic receptor subtype Alpha-1D adrenergic receptor using [3H]prazosin as radioligand
T3 sequence (P25100 whole entry): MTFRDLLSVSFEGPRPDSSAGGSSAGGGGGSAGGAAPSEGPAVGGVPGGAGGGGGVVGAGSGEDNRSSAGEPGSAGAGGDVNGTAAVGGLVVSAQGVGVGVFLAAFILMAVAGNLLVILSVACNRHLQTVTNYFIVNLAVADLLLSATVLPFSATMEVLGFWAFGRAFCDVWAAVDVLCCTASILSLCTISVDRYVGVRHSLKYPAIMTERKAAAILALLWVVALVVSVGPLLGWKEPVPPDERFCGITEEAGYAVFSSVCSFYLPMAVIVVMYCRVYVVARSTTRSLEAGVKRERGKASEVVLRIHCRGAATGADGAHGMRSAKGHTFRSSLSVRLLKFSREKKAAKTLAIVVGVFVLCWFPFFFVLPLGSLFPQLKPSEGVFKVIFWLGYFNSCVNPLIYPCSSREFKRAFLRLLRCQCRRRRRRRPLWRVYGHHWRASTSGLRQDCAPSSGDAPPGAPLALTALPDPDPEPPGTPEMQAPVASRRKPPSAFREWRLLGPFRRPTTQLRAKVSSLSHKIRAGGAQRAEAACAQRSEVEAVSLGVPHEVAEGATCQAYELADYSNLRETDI

[5] = target: T4, Alpha-1B adrenergic receptor (Rattus norvegicus, UniProt P15823); experiment: In vitro antagonism against Alpha-1B adrenergic receptor using phenylephrine (PE) challenge in rat spleen; assay type: functional, tissue-based; settings: read-out: pA2 (converted)
T4 sequence (P15823 whole entry): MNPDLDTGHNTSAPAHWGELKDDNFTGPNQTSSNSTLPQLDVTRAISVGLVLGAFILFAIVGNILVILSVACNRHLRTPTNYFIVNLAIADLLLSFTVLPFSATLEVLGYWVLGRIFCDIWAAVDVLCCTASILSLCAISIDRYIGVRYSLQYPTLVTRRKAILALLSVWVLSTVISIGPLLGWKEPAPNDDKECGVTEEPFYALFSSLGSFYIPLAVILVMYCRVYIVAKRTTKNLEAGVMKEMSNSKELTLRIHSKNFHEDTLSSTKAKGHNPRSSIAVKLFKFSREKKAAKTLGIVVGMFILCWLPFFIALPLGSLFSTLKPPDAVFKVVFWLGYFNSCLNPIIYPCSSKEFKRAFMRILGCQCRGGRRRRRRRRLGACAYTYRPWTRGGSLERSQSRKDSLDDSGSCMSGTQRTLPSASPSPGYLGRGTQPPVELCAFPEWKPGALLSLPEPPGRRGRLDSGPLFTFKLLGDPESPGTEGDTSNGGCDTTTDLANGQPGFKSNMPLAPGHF
Summary of the method: (§1)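 Agonist concentration-response curves were run on the isolated tissue, then repeated in the presence of increasing concentrations of antagonist. pA2 was obtained by Schild analysis.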

[6] = target: T5, Alpha-1B adrenergic receptor (Homo sapiens, UniProt P35368); experiment: Binding affinity against human adrenergic receptor subtype Alpha-1B adrenergic receptor using [3H]prazosin as radioligand
T5 sequence (P35368 whole entry): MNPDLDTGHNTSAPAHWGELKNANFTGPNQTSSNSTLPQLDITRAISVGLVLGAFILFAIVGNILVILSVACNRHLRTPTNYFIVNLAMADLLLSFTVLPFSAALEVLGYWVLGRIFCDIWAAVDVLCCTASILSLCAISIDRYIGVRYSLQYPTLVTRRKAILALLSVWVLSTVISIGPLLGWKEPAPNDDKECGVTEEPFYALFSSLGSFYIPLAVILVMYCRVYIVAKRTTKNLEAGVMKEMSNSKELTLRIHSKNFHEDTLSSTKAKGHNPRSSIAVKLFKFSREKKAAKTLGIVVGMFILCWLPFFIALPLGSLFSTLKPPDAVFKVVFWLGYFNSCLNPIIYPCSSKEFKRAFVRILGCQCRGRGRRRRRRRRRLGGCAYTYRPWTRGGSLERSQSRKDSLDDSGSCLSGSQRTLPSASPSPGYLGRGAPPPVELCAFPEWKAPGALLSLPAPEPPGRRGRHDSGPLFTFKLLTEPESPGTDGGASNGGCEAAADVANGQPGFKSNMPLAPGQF

[7] = target: Beta-1 adrenergic receptor (Homo sapiens, UniProt P08588); experiment: Binding affinity against Beta-1 adrenergic receptor using [3H]DHA as radioligand
Sequence of Beta-1 adrenergic receptor (P08588 whole entry): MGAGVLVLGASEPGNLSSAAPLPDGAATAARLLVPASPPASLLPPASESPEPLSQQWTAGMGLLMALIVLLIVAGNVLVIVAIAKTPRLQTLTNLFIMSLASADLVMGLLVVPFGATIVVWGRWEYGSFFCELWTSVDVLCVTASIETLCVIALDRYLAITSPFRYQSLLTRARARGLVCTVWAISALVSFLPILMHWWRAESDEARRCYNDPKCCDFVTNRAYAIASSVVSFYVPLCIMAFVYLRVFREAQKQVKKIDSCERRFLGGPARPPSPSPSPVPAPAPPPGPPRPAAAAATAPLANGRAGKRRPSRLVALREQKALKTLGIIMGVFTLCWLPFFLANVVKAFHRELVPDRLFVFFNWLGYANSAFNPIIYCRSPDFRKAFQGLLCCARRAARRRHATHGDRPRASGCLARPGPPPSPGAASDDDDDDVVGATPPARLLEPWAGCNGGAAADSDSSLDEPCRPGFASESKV

[8] = target: T6, Alpha-2B adrenergic receptor (Rattus norvegicus, UniProt P19328); experiment: Binding affinity against rat Alpha-2B adrenergic receptor using [3H]rauwolscine as radioligand
T6 sequence (P19328 whole entry): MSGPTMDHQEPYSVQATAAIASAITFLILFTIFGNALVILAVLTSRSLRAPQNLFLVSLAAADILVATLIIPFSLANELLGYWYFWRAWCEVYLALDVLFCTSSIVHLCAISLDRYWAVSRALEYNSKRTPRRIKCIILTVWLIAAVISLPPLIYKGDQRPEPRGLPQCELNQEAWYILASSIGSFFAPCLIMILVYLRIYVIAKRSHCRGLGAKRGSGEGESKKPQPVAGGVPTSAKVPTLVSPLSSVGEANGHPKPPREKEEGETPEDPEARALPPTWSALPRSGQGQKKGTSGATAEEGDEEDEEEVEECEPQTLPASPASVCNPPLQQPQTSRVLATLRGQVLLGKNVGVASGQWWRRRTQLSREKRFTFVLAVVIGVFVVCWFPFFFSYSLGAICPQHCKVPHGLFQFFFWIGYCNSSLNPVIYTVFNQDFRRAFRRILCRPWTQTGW

[9] = target: T7, 5-hydroxytryptamine receptor 1F (Rattus norvegicus, UniProt P30940); experiment: Binding affinity against 5-hydroxytryptamine 1 receptor using [3H]5-HT as radioligand
T7 sequence (P30940 whole entry): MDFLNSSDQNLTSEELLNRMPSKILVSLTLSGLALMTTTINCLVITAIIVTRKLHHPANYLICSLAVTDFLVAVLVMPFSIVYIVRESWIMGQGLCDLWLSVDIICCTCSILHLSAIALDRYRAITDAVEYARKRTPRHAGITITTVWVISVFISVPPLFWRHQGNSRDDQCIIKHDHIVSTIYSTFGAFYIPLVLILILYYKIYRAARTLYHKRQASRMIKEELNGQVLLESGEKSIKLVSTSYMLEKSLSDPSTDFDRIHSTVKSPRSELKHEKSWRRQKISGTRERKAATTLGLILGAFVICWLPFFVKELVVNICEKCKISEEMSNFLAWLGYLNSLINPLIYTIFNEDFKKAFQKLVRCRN

D(1A) dopamine receptor = D(1A) dopamine receptor (Mus musculus, UniProt Q61616); experiment: Binding affinity against Dopamine receptor D1 using [3H]SCH-23390 as radioligand
Sequence of D(1A) dopamine receptor (Q61616 whole entry): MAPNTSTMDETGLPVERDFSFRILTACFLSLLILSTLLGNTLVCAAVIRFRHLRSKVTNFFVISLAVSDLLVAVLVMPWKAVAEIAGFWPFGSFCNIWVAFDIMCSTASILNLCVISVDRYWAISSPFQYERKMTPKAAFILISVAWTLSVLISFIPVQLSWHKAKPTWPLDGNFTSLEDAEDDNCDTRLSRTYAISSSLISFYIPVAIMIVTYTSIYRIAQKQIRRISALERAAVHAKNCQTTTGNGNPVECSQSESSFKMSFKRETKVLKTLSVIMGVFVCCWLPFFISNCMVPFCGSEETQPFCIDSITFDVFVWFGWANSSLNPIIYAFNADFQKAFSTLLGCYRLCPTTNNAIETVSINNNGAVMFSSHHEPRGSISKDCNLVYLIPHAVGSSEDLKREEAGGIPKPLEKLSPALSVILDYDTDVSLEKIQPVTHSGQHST

Rattus norvegicus = experiment: Compound was tested for selectivity in a challenge spontaneously hypertensive rat (SHR) model using an ascending iv dose paradigm
[10] = target: Beta-2 adrenergic receptor (Homo sapiens, UniProt P07550); experiment: Binding affinity against adrenergic receptor subtype Beta-2 adrenergic receptor using [3H]DHA as radioligand
Sequence of Beta-2 adrenergic receptor (P07550 whole entry): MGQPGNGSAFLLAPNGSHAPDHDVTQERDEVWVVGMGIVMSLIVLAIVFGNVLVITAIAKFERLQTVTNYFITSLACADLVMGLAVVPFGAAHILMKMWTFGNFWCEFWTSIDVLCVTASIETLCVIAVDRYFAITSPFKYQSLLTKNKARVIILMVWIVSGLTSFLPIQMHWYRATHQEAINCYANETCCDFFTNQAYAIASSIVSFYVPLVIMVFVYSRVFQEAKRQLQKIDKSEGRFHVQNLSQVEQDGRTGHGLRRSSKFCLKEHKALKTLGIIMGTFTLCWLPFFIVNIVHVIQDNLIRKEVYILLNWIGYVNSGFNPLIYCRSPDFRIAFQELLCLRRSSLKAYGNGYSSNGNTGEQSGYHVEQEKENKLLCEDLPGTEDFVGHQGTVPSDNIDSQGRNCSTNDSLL

D(2) dopamine receptor = D(2) dopamine receptor (Homo sapiens, UniProt P14416); experiment: Binding affinity against Dopamine receptor D2 using [3H]spiroperidol as radioligand
Sequence of D(2) dopamine receptor (P14416 whole entry): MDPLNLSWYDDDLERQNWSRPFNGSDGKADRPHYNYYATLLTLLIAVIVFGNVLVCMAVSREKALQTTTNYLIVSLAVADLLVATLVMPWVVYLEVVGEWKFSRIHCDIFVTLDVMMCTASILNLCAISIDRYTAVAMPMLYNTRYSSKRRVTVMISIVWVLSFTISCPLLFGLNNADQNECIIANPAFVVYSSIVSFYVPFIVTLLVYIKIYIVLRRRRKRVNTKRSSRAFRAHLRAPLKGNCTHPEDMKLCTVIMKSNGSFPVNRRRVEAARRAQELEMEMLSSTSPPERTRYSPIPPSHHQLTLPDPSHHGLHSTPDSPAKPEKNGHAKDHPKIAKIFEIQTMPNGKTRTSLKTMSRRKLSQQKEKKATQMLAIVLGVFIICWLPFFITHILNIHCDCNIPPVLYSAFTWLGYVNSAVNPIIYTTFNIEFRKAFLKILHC

[11] = target: T8, Alpha-1D adrenergic receptor (Rattus norvegicus, UniProt P23944); experiment: In vitro antagonism against Alpha-1D adrenergic receptor using phenylephrine (PE) challenge in rat aorta; assay type: functional, tissue-based; settings: read-out: pA2 (converted); summary of the method: as §1
T8 sequence (P23944 whole entry): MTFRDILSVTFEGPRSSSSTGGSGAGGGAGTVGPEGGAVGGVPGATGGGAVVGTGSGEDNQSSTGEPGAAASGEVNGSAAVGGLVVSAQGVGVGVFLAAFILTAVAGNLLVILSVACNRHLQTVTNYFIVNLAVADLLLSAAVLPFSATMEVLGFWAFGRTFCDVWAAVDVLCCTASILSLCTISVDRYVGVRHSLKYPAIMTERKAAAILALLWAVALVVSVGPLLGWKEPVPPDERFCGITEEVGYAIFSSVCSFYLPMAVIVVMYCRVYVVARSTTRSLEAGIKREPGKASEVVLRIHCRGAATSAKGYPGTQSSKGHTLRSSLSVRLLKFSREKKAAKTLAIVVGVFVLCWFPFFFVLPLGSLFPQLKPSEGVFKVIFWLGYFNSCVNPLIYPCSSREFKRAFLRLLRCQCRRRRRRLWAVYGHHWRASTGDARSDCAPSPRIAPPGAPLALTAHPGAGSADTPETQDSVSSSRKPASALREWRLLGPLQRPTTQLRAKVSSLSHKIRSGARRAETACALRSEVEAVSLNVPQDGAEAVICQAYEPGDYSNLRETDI

| SMILES | Ki [1] [nM] | Ki [2] [nM] | Ki [3] [nM] | Ki [4] [nM] | Kb [5] [nM] | Ki [6] [nM] | Ki [7] [nM] | Ki [8] [nM] | Ki [9] [nM] | Ki (D(1A) dopamine receptor) [nM] | pED50 (Rattus norvegicus) | Ki [10] [nM] | Ki (D(2) dopamine receptor) [nM] | Kb [11] [nM] |
| --- | --- | --- | --- | --- | --- | --- | --- | --- | --- | --- | --- | --- | --- | --- |
| COc1cccc2c1CC[C@H]1CN(CCn3c(=O)[nH]c4c(sc5cccnc54)c3=O)C[C@@H]21 | 83 | 16.6 | 94.9 | 0.97 | 12.9 | 6.95 | 10600 | 13.1 | 3380 | 717 | 5.33 | 3870 | 19.7 | 0.776 |
| CCOc1ccccc1OCCN[C@H](C)Cc1ccc(OC)c(S(N)(=O)=O)c1 [TAMSULOSIN] | – | 7.9 | 13.4 | 0.058 | 0.204 | 0.61 | – | 6.8 | – | – | 7.33 | – | – | – |
| COc1cc2nc(N3CCN(C(=O)C4CCCO4)CC3)nc(N)c2cc1OC (stereo not given) [TERAZOSIN] | – | – | 1500 | 0.85 | – | – | – | 7.7 | – | – | 6.64 | – | – | – |
